The values that follow come from ChEMBL document CHEMBL1629520, “Synthesis and optimization of antitubercular activities in a series of 4-(aryloxy)phenyl cyclopropyl methanols” (Eur J Med Chem, 2010).

Converted amounts (≈) assume the structure as drawn.

Data set [1] deals with Mycobacterium tuberculosis. The experiment in a line: Antitubercular activity against Mycobacterium tuberculosis H37Rv after 30 days by agar microdilution method. Type of data set: functional. In short, it runs like this: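 Compound dissolved in DMSO; two-fold dilutions added to Middlebrook 7H10 with OADC in slanted tubes, preincubated 24 h at 37 °C. Tubes then streaked with 5 × 10⁵ bacilli of H37Rv harvested from L–J culture into 0.85% saline with 0.05% Tween-80. Incubated 30 days at 37 °C. MIC is the lowest concentration giving complete inhibition of colonies, judged against drug-free control tubes.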

For data set [2], the system named is Mycobacterium tuberculosis. The experiment in a line: Antitubercular activity against Mycobacterium tuberculosis H37Rv infected in swiss mouse assessed as increase in mean survival time at 25 mg/kg, po qd for 28 days measured on day 40. It is filed as functional. In short, it runs like this:
(§1)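 Outbred female Swiss mice (18–20 g) infected i.v. via lateral vein with 10⁷ CFU H37Rv; groups of 10 formed next day. Test compound given as aqueous suspension at 100 mg/kg, INH at 25 mg/kg; placebo given to infected controls. All dosing oral, daily for 28 days. Mean survival time and % survivors scored at days 30 and 40; lung bacillary load per g determined on day 30.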

Data set [3] concerns Mycobacterium tuberculosis. In words: Antitubercular activity against Mycobacterium tuberculosis H37Rv infected in swiss mouse assessed as increase mouse survival at 25 mg/kg, po qd for 28 days measured on day 30 relative to control. It is filed as functional. In short, it runs like this: as §1
Data set [4] relates to Mycobacterium tuberculosis. The experiment in a line: Antitubercular activity against Mycobacterium tuberculosis H37Rv infected in swiss mouse assessed as increase mouse survival at 25 mg/kg, po qd for 28 days measured on day 40 relative to control. It is filed as functional. In short, it runs like this: as §1
Data set [5] relates to Mycobacterium tuberculosis. In words: Antitubercular activity against Mycobacterium tuberculosis H37Rv infected in swiss mouse assessed as increase in mean survival time at 25 mg/kg, po qd for 28 days measured on day 30 relative to control. It is filed as functional. In short, it runs like this:
as §1

Data set [6] has as its system Mycobacterium tuberculosis. In words: Antitubercular activity against Mycobacterium tuberculosis H37Rv infected in mouse BMDM assessed as reduction in intracellular CFU at 5 times MIC after 4 weeks relative to control. Type of data set: functional. Also noted: scale not given: the % may be the effect or the level left. A digest of the protocol:
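Murine bone-marrow macrophages cultured 5 days, then infected 3 h with 5 × 10⁶ H37Rv in antibiotic-free DMEM/10% FBS. Extracellular bacteria washed off, and compound added at 5× MIC. After 4 days at 37 °C, 5% CO₂, cells lysed with 0.1% saponin. Lysates serially diluted in saline and plated on 7H11; colonies counted after 4 weeks at 37 °C.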

For data set [7], the system named is Mycobacterium tuberculosis. In words: Antitubercular activity against Mycobacterium tuberculosis H37Rv infected in swiss mouse assessed as increase in mean survival time at 100 mg/kg, po qd for 28 days measured on day 30. Type of data set: functional. A digest of the protocol: as §1
A short description of data set [8]: Chemical stability of the compound in HCl at […] assessed as compound remaining after 3 hrs by HPLC analysis. Type of data set: physicochemical. Conditions: HCl solution; read-out: Stability. In short, it runs like this:
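Compound held in 0.1N HCl (gastric pH) at ambient temperature for up to 3 h and analysed by HPLC on a CN column (250 mm × 4 mm, 5 µm) at 25 ± 3 °C with PDA detection. Intact parent was followed by its peak, and degradation products by their retention times.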

The test system of data set [9] is Mycobacterium tuberculosis. In words: Antitubercular activity against Mycobacterium tuberculosis H37Rv infected in swiss mouse assessed as increase mouse survival at 100 mg/kg, po qd for 28 days measured on day 40 relative to control. Type of data set: functional. In short, it runs like this: as §1
Data set [10] concerns Mycobacterium tuberculosis. The experiment in a line: Antitubercular activity against Mycobacterium tuberculosis H37Rv infected in swiss mouse assessed as increase mouse survival at 100 mg/kg, po qd for 28 days measured on day 30 relative to control. It is filed as functional. A digest of the protocol:
as §1

For data set [11], the system named is Mycobacterium tuberculosis. In words: Antitubercular activity against drug-susceptible Mycobacterium tuberculosis clinical isolate2 after 30 days by agar microdilution method. It is filed as functional.
Data set [12] has as its system Mycobacterium tuberculosis. In words: Antitubercular activity against drug-susceptible Mycobacterium tuberculosis clinical isolate1 after 30 days by agar microdilution method. It is filed as functional.
Data set [13] is described as follows: Cytotoxicity against mouse BMDM after 48 hrs by MTS assay. Type of data set: cell-based. A digest of the protocol:
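Mouse bone-marrow cells were flushed into DMEM with 10% FBS, 15% L-929 conditioned supernatant and non-essential amino acids. They were plated at 10⁵/well and cultured 5 days at 37 °C, 5% CO₂, with medium changed every 3rd day. Graded compound concentrations were added in antibiotic-free FBS-DMEM for 48 h. MTS was added for 2 h and A490 read, with DMSO wells taken as 100% survival.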
(Formazan colour is commonly taken as a measure of viable cells.)

Data set [14] relates to Mycobacterium tuberculosis. In words: Antitubercular activity against Mycobacterium tuberculosis H37Rv infected in swiss mouse assessed as increase in mean survival time at 100 mg/kg, po qd for 28 days measured on day 40. Type of data set: functional. A digest of the protocol:
as §1

The subject of another data set is Vero. In words: Cytotoxicity against african green monkey Vero cells after 24 hrs by MTS assay. Type of data set: cell-based. Conditions: Chlorocebus sabaeus. A digest of the protocol:
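Vero cells were seeded at 10,000/well in DMEM with antibiotics and 10% FBS and left to adhere overnight at 37 °C, 5% CO₂. […] MTS was then added for 2 h and A490 read, with DMSO wells taken as 100% survival.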

A short description of data set [15]: Selectivity index, ratio of IC50 for african green monkey Vero cells to MIC for Mycobacterium tuberculosis H37Rv. It is filed as functional. In short, it runs like this:
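Vero cells seeded at 10,000/well in DMEM with antibiotics and 10% FBS, allowed to adhere overnight (37 °C, 5% CO₂). […] MTS added for 2 h, absorbance read at 490 nm, with DMSO wells taken as 100% survival. IC50 divided by H37Rv agar MIC.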

For data set [16], the system named is Mycobacterium tuberculosis. In words: Antitubercular activity against Mycobacterium tuberculosis H37Rv infected in swiss mouse assessed as decrease in bacilli load in lungs at 100 mg/kg, po qd for 28 days measured on day 30. It is filed as functional. A digest of the protocol:
as §1

A short description of data set [17]: Selectivity index, ratio of IC50 for mouse BMDM to MIC for Mycobacterium tuberculosis H37Rv. It is filed as functional. A digest of the protocol: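 Bone-marrow cells flushed with DMEM containing 10% FBS, 15% L-929 conditioned supernatant and non-essential amino acids. Seeded at 10⁵/well and grown 5 days, medium changed every 3rd day. Compounds added in antibiotic-free FBS-DMEM for 48 h. MTS added for 2 h, A490 read, DMSO wells taken as 100%. IC50 divided by H37Rv MIC.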

In [1], `OC(c1ccc(OCc2cccc(Br)c2)cc1)C1CC1` (stereo not drawn) returned an MIC of 12.5 µg/mL (≈ 37.5 µM).

`NNC(=O)c1ccncc1` [ISONIAZID]: the MST in data set [2] stood at 40; in data set [5], 30. Further, the survival at 25 mg/kg in data set [3] and in [4] was 100% each time.

`CC(C)N(CCOc1ccc(COc2ccc(C(O)C3CC3)cc2)cc1)C(C)C` (stereo not drawn): in [1], the MIC was found to be 12.5 µg/mL (≈ 31.4 µM).

`O=C(c1ccc(OCc2ccc(Br)cc2)cc1)C1CC1` came in with a minimal inhibitory concentration (MIC) in data set [1] of 6.25 µg/mL (≈ 18.9 µM).

Compound `COc1cc(COc2ccc(C(O)C3CC3)cc2)ccc1OCCN1CCOCC1` (stereo not drawn) yielded an MIC in data set [1] of 12.5 µg/mL (≈ 30.2 µM).

Take `COc1cc(COc2ccc(C(O)C3CC3)cc2)ccc1OCCN(C(C)C)C(C)C` (stereo not drawn): the MIC in [1] is more than 12.5 µg/mL.

For `O=[N+]([O-])c1cccc(COc2ccc(C(O)C3CC3)cc2)c1` (stereo not drawn), in [1], the minimum inhibitory concentration (MIC) came to 6.25 µg/mL (≈ 20.9 µM).

Consider `OC(c1ccc(OCc2ccc(Br)cc2)cc1)C1CC1` (stereo not drawn), for which the Activity in [6] worked out at 88%. Moreover, inhibition of growth in data set [1] (MIC) required 6.25 µg/mL (≈ 18.8 µM). In addition, the MST in [7] is reported as 23.37.

Take `COc1cc(COc2ccc(C(=O)C3CC3)cc2)cc(OC)c1OC`: the MIC in data set [1] was more than 12.5 µg/mL.

`O=C(c1ccc(OCc2cccc(OCCN3CCCCC3)c2)cc1)C1CC1`: the MIC in data set [1] was 12.5 µg/mL (≈ 32.9 µM).

`O=C(c1ccc(OCc2cccc([N+](=O)[O-])c2)cc1)C1CC1` came in with an MIC in data set [1] of 6.25 µg/mL (≈ 21 µM).

In data set [1], `CN(C)CCOc1ccc(COc2ccc(C(=O)C3CC3)cc2)cc1` had an MIC of more than 12.5 µg/mL.

As to `CCCCN(CCCC)CCOc1ccc(C(O)C2CC2)cc1` (stereo not drawn), in [1], inhibition of growth (MIC) required 12.5 µg/mL (≈ 39.1 µM).

Compound `O=C(c1ccc(OCc2ccc(OCCN3CCCCC3)cc2)cc1)C1CC1` yielded a minimal inhibitory concentration (MIC) in data set [1] of 12.5 µg/mL (≈ 32.9 µM).

As to `OC(c1ccc(OCc2ccc(OCCN3CCCCC3)cc2)cc1)C1CC1` (stereo not drawn), the Activity stood at 98% in [6] and 9 ×10⁷ /g in [16]. In addition, the remaining at 3 h in data set [8] was less than 70%. The survival at 100 mg/kg in data set [9] came to 25%; in data set [10], 50%. The results for the MIC in [1], in [11] and in data set [12] were 3.12 µg/mL (≈ 8.18 µM), more than 12.5 µg/mL and more than 12.5 µg/mL, respectively. Further, the IC50 (in [13]; in the data set with Vero) was more than 50 µg/mL each time. The MST is given as 31.62 in data set [14] and 27.5 in [7]. The “Selectivity Index” value in [15] and in [17] was more than 10 throughout.

`O=C(c1ccc(OCc2ccc(OCCN3CCOCC3)cc2)cc1)C1CC1` registered an MIC in data set [1] of 6.25 µg/mL (≈ 16.4 µM).

Regarding `OC(c1ccc(OCc2ccc(OCc3ccccc3)cc2)cc1)C1CC1` (stereo not drawn), the Activity in data set [6] is 54%. Also, in [1], the MIC stood at 3.12 µg/mL (≈ 8.66 µM). For the same compound, the IC50 (in data set [13]; in the data set on Vero) was more than 50 µg/mL in each case. Besides, the “Selectivity Index” value in [15] and in data set [17] was more than 10 in each case.

Turning to `COc1cc(COc2ccc(C(=O)C3CC3)cc2)ccc1OCCN1CCCCC1`, in data set [1], the MIC is more than 12.5 µg/mL.

On to `O=C(c1ccc(OCc2cccc(Br)c2)cc1)C1CC1`, for which, in data set [1], it took 12.5 µg/mL (≈ 37.7 µM) to inhibit growth (MIC).

Regarding `COc1cc(COc2ccc(C(O)C3CC3)cc2)ccc1OCCN1CCCCC1` (stereo not drawn), the MIC in [1] was 6.25 µg/mL (≈ 15.2 µM).

For the compound `CN(C)CCOc1ccc(COc2ccc(C(O)C3CC3)cc2)cc1` (stereo not drawn), in [6], the Activity was 80%. In [1], this compound came in with an MIC of 3.12 µg/mL (≈ 9.14 µM). Moreover, the IC50 (in data set [13]; with Vero) was more than 50 µg/mL each time. Moreover, the MST in [7] was determined as 12.85. Moreover, the “Selectivity Index” value in data set [15] and in data set [17] was more than 10 in each case.

Turning to `COc1cc(COc2ccc(C(=O)C3CC3)cc2)ccc1OCCN(C(C)C)C(C)C`, the MIC in [1] was more than 12.5 µg/mL.

On to `CC(C)N(CCOc1ccc(COc2ccc(C(=O)C3CC3)cc2)cc1)C(C)C`, for which it took 12.5 µg/mL (≈ 31.6 µM) to inhibit growth in [1] (MIC).

`COc1cc(COc2ccc(C(O)C3CC3)cc2)cc(OC)c1OC` (stereo not drawn) displayed an MIC in [1] of 12.5 µg/mL (≈ 36.3 µM).

As to `OC(c1ccc(OCc2ccc(OCCN3CCOCC3)cc2)cc1)C1CC1` (stereo not drawn), the Activity in data set [6] turned out to be 89%. This compound also had an MIC in [1] of 3.12 µg/mL (≈ 8.14 µM). The IC50 (in [13]; in the data set on Vero) was more than 50 µg/mL each time. Besides, the “Selectivity Index” value in data set [15] and in data set [17] was more than 10 throughout.

Turning to `CCCCN(CCCC)CCOc1ccc(C(=O)C2CC2)cc1`, in [1], the MIC was more than 12.5 µg/mL.

Consider `O=C(c1ccc(OCc2ccc(OCc3ccccc3)cc2)cc1)C1CC1`, for which the Activity in [6] is given as 0%. Inhibition of growth in [1] (MIC) required 1.56 µg/mL (≈ 4.35 µM). For the same compound, the IC50 (in [13]; with Vero) was more than 50 µg/mL each time. In addition, the “Selectivity Index” value in data set [15] and in data set [17] was more than 10 throughout.

`OC(c1ccc(OCc2cccc(OCCN3CCCCC3)c2)cc1)C1CC1` (stereo not drawn) gave an MIC in data set [1] of 6.25 µg/mL (≈ 16.4 µM).

In [1], `COc1cc(COc2ccc(C(=O)C3CC3)cc2)ccc1OCCN1CCOCC1` registered an MIC of 6.25 µg/mL (≈ 15.2 µM).

What is called MIC is the least concentration at which growth counts as inhibited. The term IC50 denotes the concentration that gives 50% inhibition.
